# Experimental data of several laboratories.
# Lines come from different studies, so protocols differ.
# Serine protease HTRA1 S328A: Serine protease HTRA1 (Homo sapiens, UniProt Q92743, S328A)
# TMEM97: Sigma intracellular receptor 2 (TMEM97, Homo sapiens, UniProt Q5BJF2)
# tspO: tspO (Cereibacter sphaeroides, UniProt Q9RFC8)
SMILES,target,assay,conditions,measurement,result
CC(C)C[C@H](NC(=O)[C@H](CC(=O)O)NC(=O)[C@H](CC(=O)O)NC(=O)[C@H](CC(=O)O)NC(=O)[C@@H](NC(=O)[C@H](Cc1c[nH]c2ccccc12)NC(=O)[C@@H](N)CCC(=O)O)[C@@H](C)O)C(=O)N[C@@H](CO)C(=O)N[C@H](C(=O)N[C@@H](CC(=O)O)C(=O)N[C@@H](C)C(=O)O)C(C)C,Serine protease HTRA1 S328A,"binding, ITC",pH 8,Kd,25.6 µM
CCCN(CCC)CCc1ccc(OC)c(OCCc2ccccc2)c1,TMEM97,"ligand displacement, radioligand",,Ki,0.0827 µM
CC(C)C[C@H](NC(=O)CNC(=O)[C@H](C)NC(=O)c1ccc(S(=O)(=O)NC[C@H]2O[C@@H](C)[C@@H](O)[C@@H](O)[C@@H]2O)cc1)C(=O)N[C@@H](C)C(=O)N[C@H]1CCN(c2cc3c(cc2F)c(=O)c(C(=O)O)cn3C2CC2)C1,"Fucose-binding lectin PA-IIL (lecB, Pseudomonas aeruginosa, UniProt Q9HYN5)","ligand displacement, FP",,Ki,1.43 µM
O=c1c(O)c(-c2ccc(O)c(O)c2)oc2cc(O)ccc12,"Ribosomal protein S6 kinase beta-1 (RPS6KB1, Homo sapiens, UniProt P23443)","cell-free assay, competition with immobilised ligand",,Kd,0.94 µM
CC[C@H](C)[C@H](NC(=O)[C@H](Cc1c[nH]c2ccccc12)NC(=O)[C@H](C)NC(=O)[C@H](C)NC(=O)[C@H](Cc1ccc(O)cc1)NC(=O)[C@@H](N)CO)C(=O)N[C@@H](CC(=O)O)C(=O)N[C@H](C(=O)N[C@@H](CCC(=O)O)C(=O)N[C@@H](CO)C(=O)N[C@@H](CC(C)C)C(=O)O)C(C)C,Serine protease HTRA1 S328A,"binding, ITC",pH 8,Kd,43.3 µM
CC[C@H](C)[C@H](NC(=O)[C@H](Cc1ccccc1)NC(=O)[C@H](CC(=O)O)NC(=O)[C@H](CCCNC(=N)N)NC(=O)[C@@H](NC(=O)[C@H](C)NC(=O)[C@H](CC(C)C)NC(=O)[C@H](CC(N)=O)NC(=O)[C@H](CC(=O)O)NC(=O)[C@H](CC(C)C)NC(=O)[C@@H](NC(=O)[C@@H](NC(=O)[C@H](CO)NC(=O)[C@H](CCSC)NC(=O)[C@H](CCC(=O)O)NC(=O)[C@H](CC(=O)O)NC(=O)[C@H](CO)NC(=O)[C@H](Cc1ccccc1)NC(=O)[C@H](CO)NC(=O)CNC(=O)[C@H](CC(=O)O)NC(=O)[C@H](C)NC(=O)[C@@H](N)Cc1c[nH]cn1)[C@@H](C)O)[C@@H](C)CC)[C@@H](C)O)C(=O)N[C@@H](CC(N)=O)C(=O)N[C@@H](Cc1c[nH]c2ccccc12)C(=O)N[C@@H](CC(C)C)C(=O)N[C@H](C(=O)N[C@@H](CCC(N)=O)C(=O)N[C@H](C(=O)N[C@@H](CCCCN)C(=O)N[C@H](C(=O)N[C@H](C(=O)N[C@@H](CC(=O)O)C(=O)O)[C@@H](C)O)[C@@H](C)CC)[C@@H](C)O)[C@@H](C)CC,"Glucagon receptor (GCGR, Homo sapiens, UniProt P47871)","reporter gene, agonist, luciferase",,EC50,> 1 µM
CC(C)C[C@H](NC(=O)[C@H](Cc1ccccc1)NC(=O)c1cnccn1)B(O)O,"Serine protease HTRA2, mitochondrial (HTRA2, Homo sapiens, UniProt O43464)","enzyme activity, inhibitor",,IC50,> 33 µM
Cc1cc2c(C(C)C)c(O)c(O)c(C=O)c2c(O)c1-c1c(C)cc2c(C(C)C)c(O)c(O)c(C=O)c2c1O,tspO,"binding, fluorescence",,Kd,6 µM
Cc1c2ccncc2c(C)c2c1[nH]c1ccccc12,TMEM97,"ligand displacement, radioligand",,Ki,> 10 µM
NC[C@@H]1[C@H]2CN3C(=O)c4cccn4[C@@H]4NC(N)=N[C@@]43[C@@H]2[C@]2(N=C(N)N[C@H]2O)[C@H]1Cl (racemic),"Proteasome subunit beta type-8, chymotrypsin-like site (PSMB8, Homo sapiens, UniProt P28062)","enzyme activity, inhibitor",,IC50,4.8 µM
COc1ncccc1-c1cnn2ccc(N3CCN(C(=O)OC(C)C)CC3)nc12,"Acetylcholine receptor subunit alpha (CHRNA1, Homo sapiens, UniProt P02708)","ion current, inhibitor",,IC50,12 µM
COc1cc2c(cc1OC)C(=O)C(CC1CCN(Cc3ccccc3)CC1)C2 (stereo not drawn),TMEM97,"ligand displacement, radioligand",,Ki,0.084 µM
COc1cc(Nc2ncc(F)c(Nc3ccc4c(n3)NC(=O)C(C)(C)O4)n2)cc(OC)c1OC,"UDP-glucuronosyltransferase 1A1 (UGT1A1, Homo sapiens, UniProt P22309)","enzyme activity, inhibitor",,IC50,0.158 µM
C=CC1=C(C)/C(=C/c2[nH]c(Cc3[nH]c(/C=C4\NC(=O)C(C)=C4C=C)c(C)c3CCC(=O)O)c(CCC(=O)O)c2C)NC1=O,tspO,"binding, fluorescence",,Kd,4.7 µM
Cc1cccc(CN2CCN(C(c3ccccc3)c3ccc(Cl)cc3)CC2)c1 (stereo not drawn),TMEM97,"ligand displacement, radioligand",,Ki,> 10 µM
CC[C@H](C)[C@H](NC(=O)[C@H](Cc1c[nH]c2ccccc12)NC(=O)[C@H](C)NC(=O)[C@H](C)NC(=O)[C@H](Cc1ccc(O)cc1)NC(=O)[C@@H](N)CO)C(=O)N[C@@H](CC(=O)O)C(=O)N[C@@H](CO)C(=O)N[C@H](C(=O)N[C@@H](CC(C)C)C(=O)N[C@@H](C)C(=O)O)C(C)C,Serine protease HTRA1 S328A,"binding, ITC",pH 8,Kd,3.9 µM
CC[C@H](C)[C@H](NC(=O)[C@H](C)NC(=O)[C@H](CCCNC(=N)N)NC(=O)[C@H](CC(C)C)NC(=O)[C@@H](N)Cc1ccccc1)C(=O)N[C@@H](CCCNC(=N)N)C(=O)N1CCC[C@H]1C(=O)N[C@@H](CCCCN)C(=O)O,"B1 bradykinin receptor (Rattus norvegicus, UniProt P97583)","ligand displacement, radioligand",cell membranes,IC50,0.74 µM
COc1cc2c(cc1OC)CN(CCc1ccc(NC(=O)c3cc(OC)c(OC)cc3NC(=O)c3cnc4ccccc4c3)cc1)CC2,TMEM97,"ligand displacement, radioligand",,Ki,0.0178 µM
